# Assay outcomes deposited in PubChem BioAssay by several laboratories.
# PPC-1+TRAIL kill = kills PPC-1 cancer cells in the presence of TRAIL; PPC-1 cells + TRAIL, ATPLite viability luminescence; cell killing (% activity), % at 4 µM or 5 µM; 0.41% of 220,000 active;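 active = cell killing above 50% in the first pass at 4 µM, then a duplicate retest at 5 µM averaging 50% or more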
# HSP90 refold inh = HSP90 refolding inhibition in rabbit reticulocyte lysate; luciferase refolding luminescence, 3 h; inhibition, % at 5.6 µM; 0.91% of 290,000 active;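 active = inhibition above the screen-wide mean plus 3 SD, computed separately per campaign, cut at about 16% in these data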;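 also: inhibitors lower the luminescence because luciferase stays unfolded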
# FLuc stim CS = affects firefly luciferase, flagging false hits in luciferase stimulation screens | ATPlite luciferase biochemical, luminescence, 10 min; 0 = ATP-free wells, 1 = DMSO control | activation factor at 10 µM | 200,000 tested, under 10 active;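 active = luciferase activation factor, scaled between plate controls, of at least 2 with compound at 10 µM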
# Target sequence (P08659 whole entry, looked up): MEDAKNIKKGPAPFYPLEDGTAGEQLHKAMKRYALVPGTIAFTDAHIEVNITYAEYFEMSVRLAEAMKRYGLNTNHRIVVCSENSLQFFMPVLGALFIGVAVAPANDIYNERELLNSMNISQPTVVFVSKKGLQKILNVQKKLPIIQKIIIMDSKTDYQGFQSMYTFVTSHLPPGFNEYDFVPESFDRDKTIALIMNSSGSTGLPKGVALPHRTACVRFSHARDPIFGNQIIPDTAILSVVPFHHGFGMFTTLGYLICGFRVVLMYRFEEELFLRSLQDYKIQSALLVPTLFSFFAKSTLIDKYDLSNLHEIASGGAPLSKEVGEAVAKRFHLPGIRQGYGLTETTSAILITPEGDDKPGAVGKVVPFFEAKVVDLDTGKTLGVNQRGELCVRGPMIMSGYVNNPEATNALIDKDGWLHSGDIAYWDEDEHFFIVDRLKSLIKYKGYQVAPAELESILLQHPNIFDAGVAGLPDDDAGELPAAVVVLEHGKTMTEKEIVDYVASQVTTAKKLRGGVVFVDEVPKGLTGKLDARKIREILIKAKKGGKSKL
#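 Material: luciferase plus luciferin reagent, cell-free. Medium: PBS buffer for ATP. Also added: ATP substrate, dispensed from a 10.24 µM working solution in PBS. Doses: test compounds dosed from 2 mM stocks in 100% DMSO. Incubation: 10 min post-reagent at room temperature. Technique: light output (luminescence). Read-out basis: luminescence gain marking luciferase activators.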
# FLuc inh counter = counter-screen for luciferase assay inhibitors: firefly luciferase inhibition. 1.5% of 200,000 active. P08659. inhibition, % at 10 µM. ATPLite firefly luciferase biochemical luminescence, 10 min. AID 1006;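 active = inhibition above about 50% when tested at 10 µM, limit read from the data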
# TRAIL sens C8 = sensitizes caspase-8 expressing cells to TRAIL; NB7+C8 cells + TRAIL, ATPlite viability luminescence; inhibition (viability loss, TRAIL sensitization), % at 10 µM; 1% of 360,000 active;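 active = compounds causing at least 50% loss of cell viability in the single-dose screen, relative to plate controls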
# A number is an active result; 0 = inactive; - = not tested or not shown. Rows were chosen to be rich in hits. Some 2% of all compounds tested hit in one or more screens of this group.
SMILES,PPC-1+TRAIL kill,HSP90 refold inh,FLuc stim CS,FLuc inh counter,TRAIL sens C8
Cc1cc(C)c2cc(C#N)c(NCCNC(=O)c3cccnc3)nc2c1,-,-,-,-,0
COc1ccccc1CNC(=O)CCCc1nnc2n(C)c(=O)c3sccc3n12,-,0,-,-,0
C[C@H](CO)N1C[C@H](C)[C@H](CN(C)Cc2ccncc2)Oc2ccc(NC(=O)Nc3ccc(C(F)(F)F)cc3)cc2CC1=O,-,-,-,-,0
COc1ccc(OC)c(N/C(C)=C/C(=O)c2ccncc2)c1,-,0,-,-,0
CCc1nc2c(OCCOc3ccccc3)cccn2c1N(C)C(=O)c1ccc(C)cc1,-,-,-,-,0
O=C(/C=C/c1ccc(Cl)cc1)c1ccc([N+](=O)[O-])o1,-,-,-,-,60
C/C(=N\NC(=O)COc1ccc(C(C)(C)C)cc1)c1ccc(-n2ccnc2)cc1,0,0,0,79.8,59.2
COc1ccc(C(=O)Nc2nnc(SCC(=O)NC3CCCC3)s2)c(OC)c1,-,0,-,-,72.3
Cc1cccc(NC(=O)CCc2ccc(N3C(N)=NC(N)=NC3(C)C)cc2)c1,-,-,-,-,80
COc1ccc(/C=C/C(=O)c2ccc([N+](=O)[O-])o2)cc1,-,-,-,-,51.2
COc1cccc(C(=O)Nc2nnc(SCC(=O)NC3CCCC3)s2)c1,-,0,-,-,57.3
COc1ccc2nc(/N=C/c3c(C)[nH]n(-c4ccc(C)cc4)c3=O)sc2c1,0,0,0,59,0
CCN(CCO)CC1CCCC2CCCCC21 (stereo not drawn),-,-,-,-,0
CC(=O)Nc1cc(-c2ccccc2)cn2c(-c3ccc(F)cc3)cnc12,-,-,-,-,0
CCN1/C(=C\C(=S)Nc2ccccc2)Sc2ccccc21,-,0,0,0,0
CC(C)=CCCC(C)=CCN1C(=O)CN(C)C1=O,-,-,-,-,0
Cc1cc(=O)[nH]c(S/C=C/c2ccccc2)n1,0,0,0,77,0
Cc1ccccc1N=CC=C1OC(C)(C)C(C)(C)O1,0,0,0,0,0
CC(C)c1cc(C(=O)OCC(=O)NC2CC2)c(O)c(C(C)C)c1,-,-,-,-,0
COc1cc(Cc2ccc(N)c(OC)c2)ccc1N,0,0,0,0,0
O=C(N/N=C/c1ccc(OC(F)F)cc1)C1=COCCO1,0,0,0,67.5,0
CCOc1ccc(Cl)cc1-c1cc(C(=O)NC(C)C)[nH]n1,-,-,-,-,0
CC(=O)n1cc(N(C(=O)CCl)c2ccccc2)c2ccccc21,0,0,-,-,95
CCCCC(=O)Nc1cc2nn(-c3ccc(OC)cc3)nc2cc1C,0,0,0,0,0
CCc1ccccc1NC(=S)N1CCN(c2cccc(OC)c2)CC1,-,0,-,-,0
SMILES,PPC-1+TRAIL kill,HSP90 refold inh,FLuc stim CS,FLuc inh counter,TRAIL sens C8
NC(N)=Nc1ccc(C=C2C=Cc3ccccc32)cc1,-,-,-,-,87.0
Cc1cccc(NC(=S)NC(=O)c2oc3ccccc3c2C)n1,-,0,-,-,64.0
Cc1cc(/C=C\c2ccc3cc(N(C)C)ccc3[n+]2C)c(C)n1-c1ccccc1,-,-,-,-,60
Fc1cccc2sc(Nc3nc4cc5c(cc4s3)OCCO5)nc12,0,0,0,79.3,52.9
COC(=O)[C@H](CCSC)NC(=O)N1CCN(Cc2ccccc2)CC1,0,0,0,0,0
Oc1ccc(-c2csc(NCc3ccco3)n2)cc1,0,0,0,0,0
C#CC(=O)N(c1cccc(OC)c1)C(C(=O)NC1CCCC1)c1cccs1 (stereo not drawn),94,0,0,0,96
C=C1CC2(OC1=O)c1ccccc1CCc1ccccc12,-,-,-,-,91
Cc1ccc(C(=O)Nc2ccc3ccccc3n2)cc1,-,0,-,-,49.8
CCCCCCC1CC(=CN(C)C)C(=O)O1 (stereo not drawn),-,-,-,-,0
Cc1nc([N+](=O)[O-])c(Br)n1CC(=O)c1ccc(Cl)cc1,0,0,0,0,0
CC(C)CNC(=O)C1C(=O)Nc2ccccc2C(=O)N1C(C)(C)C (stereo not drawn),-,-,-,-,0
O=C(O/N=C/c1ccc2c(c1)OCO2)c1ccccc1Cl,0,0,0,70,-
c1c2c(cc3sc(N4CCOCC4)nc13)OCO2,0,0,0,56,0
Cc1cc(C)c(S(=O)(=O)Nc2ccc(N(C)C)cc2)c(C)c1-n1cnnn1,-,0,-,-,0
CN(C)c1cc(O)c(C(=S)Nc2ccccc2)c(N(C)C)c1,0,0,0,0,0
COc1ccc(C(C(=O)NC2CCCCC2)N(C(=O)CCl)c2ccc(Cl)cc2)cc1 (stereo not drawn),62,0,0,0,96
Cc1ccc(-c2nc3ccccc3n2C)o1,0,0,0,68,0
O=S(=O)(/C(=C\c1ccc(C(F)(F)F)cc1)c1nc2ccccc2[nH]1)c1ccccc1,-,-,-,-,85
O=C(CCl)Nc1ccccc1Sc1ccc(Cl)cc1,0,0,0,0,95
CC1(C2CC2)NC(=O)N(CC(=O)Nc2ccccc2F)C1=O (stereo not drawn),-,-,-,-,0
Oc1ccc(C=Nc2ccc(N3CCOCC3)cc2)c(O)c1,0,0,0,78,0
CC1(C)C2CCC1(CS(=O)(=O)NCc1ccc(C(F)(F)F)cc1)C(=O)C2 (stereo not drawn),-,0,-,-,0
